Active and inactive are the calls of the source. No cut-off for these calls is given here.
What was measured:
[1] = target: Acidic phospholipase A2 2 (Naja naja) (UniProt P15445); test: Inhibition of Naja naja venom group 1 secretory phospholipase A2 at 10 uM by liquid scintillation counting
How it was run: (§1)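 Enzyme diluted in 100 mM Tris-HCl, 1 mM CaCl2, pH 7.5, preincubated 5 min at 37 °C with compound or vehicle. Substrate was autoclaved E. coli CECT 101 membranes labelled with [3H]oleic acid. Reaction ran 15 min, stopped with ice-cold BSA (0.07% w/v final), spun 1200g 10 min at 4 °C, supernatant counted. IC50 from ≥4 concentrations; mean ± SEM, n = 6.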

[2] = target: T1, Cytosolic phospholipase A2 (Mus musculus) (UniProt P47713); test: Inhibition of group 4 cytosolic phospholipase A2 in mouse RAW264.7 cells at 10 uM; assay type: cell-based
T1 sequence (whole entry): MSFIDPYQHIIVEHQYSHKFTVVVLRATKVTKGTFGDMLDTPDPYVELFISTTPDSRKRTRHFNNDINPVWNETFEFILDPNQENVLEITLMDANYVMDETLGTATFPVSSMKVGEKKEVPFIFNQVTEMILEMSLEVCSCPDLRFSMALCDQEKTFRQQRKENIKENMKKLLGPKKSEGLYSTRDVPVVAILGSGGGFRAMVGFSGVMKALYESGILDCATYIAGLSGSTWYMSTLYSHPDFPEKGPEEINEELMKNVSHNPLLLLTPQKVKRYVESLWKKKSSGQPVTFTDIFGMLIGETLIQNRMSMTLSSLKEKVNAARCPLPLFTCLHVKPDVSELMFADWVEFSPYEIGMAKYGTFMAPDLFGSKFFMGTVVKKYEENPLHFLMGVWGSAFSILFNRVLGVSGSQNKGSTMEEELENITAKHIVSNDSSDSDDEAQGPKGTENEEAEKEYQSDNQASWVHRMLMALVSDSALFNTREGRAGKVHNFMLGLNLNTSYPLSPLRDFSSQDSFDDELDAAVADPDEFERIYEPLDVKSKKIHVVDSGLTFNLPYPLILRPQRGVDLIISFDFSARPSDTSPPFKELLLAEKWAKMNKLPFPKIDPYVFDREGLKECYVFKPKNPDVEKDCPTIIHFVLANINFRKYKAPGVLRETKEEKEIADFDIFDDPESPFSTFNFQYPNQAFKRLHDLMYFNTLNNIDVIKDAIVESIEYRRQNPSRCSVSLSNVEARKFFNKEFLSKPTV
How it was run: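 Enzyme was the cytosolic fraction of RAW 264.7 macrophages. Substrate 1-palmitoyl-2-[14C]arachidonyl-sn-glycero-3-phosphocholine. Compound added in methanol (<1% final) just before the enzyme. Incubation 60 min at 37 °C, stopped with isopropanol-heptane-H2SO4. Released arachidonate extracted into hexane, cleaned on silica gel and counted. Mean ± SEM, n = 6.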

[3] = target: T1, Cytosolic phospholipase A2 (Mus musculus); test: Inhibition of group 4 cytosolic phospholipase A2 in mouse RAW264.7 cells; assay type: cell-based
How it was run: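 Enzyme source was cytosolic fractions of RAW 264.7 cells. Substrate was 1-palmitoyl-2-[14C]arachidonyl-PC (2 × 10^6 cpm). Compounds were added in methanol (final <1%) just before the enzyme. After 60 min at 37 °C, the reaction was stopped with isopropanol/heptane/0.5 M H2SO4 and extracted into hexane with silica gel. Released arachidonate was counted.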

[4] = Cytotoxicity against human neutrophils up to 10 uM after 16 to 40 hrs by MTT assay; assay type: cell-based; conditions: neutrophil
How it was run: (§2)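 Cytotoxicity measured on purified human neutrophils as mitochondrial-dependent reduction of MTT to formazan; compounds tested up to 10 µM, reported as % inhibition of viability. Mean ± SEM, n = 6.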

[5] = target: Phospholipase A2, major isoenzyme (Sus scrofa) (UniProt P00592); test: Inhibition of pig pancreatic group 1 secretory phospholipase A2 at 10 uM by liquid scintillation counting
Phospholipase A2, major isoenzyme (Sus scrofa), sequence (P00592 23-146 limits assumed): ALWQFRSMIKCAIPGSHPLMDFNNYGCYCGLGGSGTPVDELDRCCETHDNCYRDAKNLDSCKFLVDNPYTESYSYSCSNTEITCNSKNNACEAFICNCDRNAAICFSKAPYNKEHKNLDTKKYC
How it was run: (§3)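 Substrate was E. coli CECT 101 membranes labelled with [3H]oleic acid and autoclaved. Enzyme in 100 mM Tris-HCl/1 mM CaCl2, pH 7.5, was preincubated 5 min at 37 °C with compound or vehicle, then incubated 15 min with membranes. The reaction was stopped with ice-cold BSA (final 0.07%) and centrifuged, and supernatant radioactivity was counted. IC50 from ≥4 concentrations; n = 6.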

[6] = target: T2, Phospholipase A2, membrane associated (Homo sapiens) (UniProt P14555); test: Inhibition of human synovial recombinant group 2 secretory phospholipase A2 at 10 uM by liquid scintillation counting; how it was run: as §3
T2 sequence (whole entry): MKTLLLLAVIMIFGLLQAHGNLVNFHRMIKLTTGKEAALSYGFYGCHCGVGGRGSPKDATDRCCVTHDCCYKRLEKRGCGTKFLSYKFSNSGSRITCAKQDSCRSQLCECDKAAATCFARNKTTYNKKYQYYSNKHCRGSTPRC

[7] = target: T3, Phospholipase A2, membrane associated (Homo sapiens, UniProt P14555); test: Inhibition of human synovial recombinant group 2 secretory phospholipase A2 by liquid scintillation counting; how it was run: as §3
T3 sequence (P14555 whole entry): T2 sequence (whole entry)

[8] = target: T4, Phospholipase A2 (Apis mellifera) (UniProt P00630); test: Inhibition of bee venom group 3 secretory phospholipase A2 at 10 uM by liquid scintillation counting; how it was run: as §1
T4 sequence (whole entry): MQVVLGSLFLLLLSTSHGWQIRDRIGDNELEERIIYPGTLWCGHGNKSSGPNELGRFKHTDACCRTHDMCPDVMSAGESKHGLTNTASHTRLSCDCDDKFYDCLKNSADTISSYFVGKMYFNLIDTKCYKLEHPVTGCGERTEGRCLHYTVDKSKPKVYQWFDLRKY

[9] = Cytotoxicity against human neutrophils assessed as inhibition of cell viability at 10 uM after 16 to 40 hrs by MTT assay; assay type: cell-based, Neutrophil; conditions: read-out: INH; how it was run: as §2
[10] = system: Neutrophil; test: Inhibition of TPA-induced chemiluminescence response in human neutrophils at 10 uM after 7 mins; assay type: functional
How it was run: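 Neutrophils (2.5 × 10^6/mL) mixed with luminol (40 µM) and stimulated with 1 µM TPA; chemiluminescence read at 7 min, the time of maximal production. % inhibition at 10 µM; mean ± SEM, n = 6.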

[11] = system: Neutrophil; test: Inhibition of cytochalasin B and fMLP-stimulated human neutrophil degranulation assessed as inhibition of elastase release at 10 uM preincubated for 5 mins before cytochalasin B and fMLP challenge measured after 20 mins by microtiter plate assay; assay type: functional
How it was run: (§4)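 Neutrophils (2.5 × 10^6/mL) preincubated 5 min with compound or vehicle, then stimulated 10 min at 37 °C with cytochalasin B (10 µM) + FMLP (10 nM). Supernatants incubated 20 min at 37 °C with Boc-L-alanine p-nitrophenyl ester (200 µM); p-nitrophenol read at 414 nm. IC50 from ≥4 concentrations, n = 6.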

[12] = system: Neutrophil; test: Inhibition of cytochalasin B and fMLP-stimulated human neutrophil degranulation assessed as inhibition of elastase release preincubated for 5 mins before cytochalasin B and fMLP challenge measured after 20 mins by microtiter plate assay; assay type: functional, cell-based; how it was run: as §4
[13] = target: Phospholipase A2, major isoenzyme (Sus scrofa, UniProt P00592); test: Inhibition of pig pancreatic group 1 secretory phospholipase A2 by liquid scintillation counting; how it was run: as §3
Phospholipase A2, major isoenzyme, sequence (P00592 whole entry): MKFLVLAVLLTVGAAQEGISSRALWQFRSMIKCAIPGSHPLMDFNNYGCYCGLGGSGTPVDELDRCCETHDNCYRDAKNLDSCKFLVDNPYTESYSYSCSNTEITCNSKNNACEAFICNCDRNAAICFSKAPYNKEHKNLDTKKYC

[14] = target: T5, Phospholipase A2 (Apis mellifera, UniProt P00630); test: Inhibition of bee venom group 3 secretory phospholipase A2 by liquid scintillation counting; how it was run: as §1
T5 sequence (P00630 whole entry): T4 sequence (whole entry)

[15] = Homo sapiens, Neutrophil, read-out: IC50

Acidic phospholipase A2 2 (Naja naja), sequence (P15445 whole entry): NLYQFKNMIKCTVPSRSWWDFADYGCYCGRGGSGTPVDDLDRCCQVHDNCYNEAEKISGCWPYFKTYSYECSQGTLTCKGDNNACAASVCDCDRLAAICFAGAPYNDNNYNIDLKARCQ

SMILES	inhibition [1]	inhibition [2]	inhibition [3]	Activity [4]	inhibition [5]	inhibition [6]	IC50 [7]	inhibition [8]	cytotoxicity at 10 µM [9]	inhibition at 10 µM [10]	inhibition at 10 µM [11]	IC50 [12, 15]	IC50 ([12]; neutrophil)	IC50 [13]	IC50 [14]
CC1=C(CC/C(C)=C/CCC2=CC[C@H](C3=CC(=O)O[C@H]3O)O[C@H]2O)C(C)(C)CCC1	17%	44.6%	–	–	–	–	–	–	–	–	–	–	–	–	–
COC(=O)[C@]1(O)C=C(OC)C(=O)[C@@H]1C[C@@]1(C)CC[C@]2(C)C(C)=CCC[C@H]2[C@H]1C [DYSIDENONE A]	–	–	inactive	Non-toxic	–	–	–	–	–	–	–	–	–	–	–
CC1=CCC[C@H]2[C@@H](C)[C@@](C)(CC3=C(O)C(=O)C=C(NCCS(=O)(=O)O)C3=O)CC[C@]12C [DYSIDINE]	0.7%	–	inactive	Non-toxic	1.2%	73.8%	2 µM	33.4%	0.3%	44.4%	90.7%	1.3 µM	Dose-dependent effect	–	–
COC(=O)[C@@]1(O)C=C(OC)C(=O)[C@H]1C[C@@]1(C)CC[C@]2(C)C(C)=CCC[C@H]2[C@H]1C [DYSIDENONE B]	–	–	inactive	Non-toxic	–	–	–	–	–	–	–	–	–	–	–
COC1=CC(=O)C(O)=C(C[C@@]2(C)CC[C@]3(C)C(C)=CCC[C@H]3[C@H]2C)C1=O [BOLINAQUINONE]	26%	–	inactive	–	86.4%	100%	0.2 µM	99.1%	14%	40.1%	68.1%	5.2 µM	–	0.4 µM	0.1 µM
